In ChEMBL document CHEMBL1145965, “4-Substituted 4-hydroxycyclohexa-2,5-dien-1-ones with selective activities against colon and renal cancer cell lines” (J Med Chem, 2003):

Legend:
HCT-116 [1] = experiment: Inhibitory activity against HCT116 colon cancer cell line; assay type: functional, cell-based; settings: Homo sapiens
Summary of the method: (§1)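 Cells grown in RPMI 1640 with 2 mM L-glutamine and 10% fetal calf serum, 37 °C, 5% CO2. Seeded at 5 × 10³ per well, 24 h adherence, then drug 0.1 nM–100 μM final (n = 8; DMSO stocks, dilutions in medium) for 72 h.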

ACHN = experiment: In vitro lethal concentration against most sensitive ACHN cell line; assay type: functional; settings: Homo sapiens, read-out: LC50 (the source's name)
SW-620 = experiment: In vitro lethal concentration against least sensitive colon SW-620 cell line; assay type: functional; settings: Homo sapiens, read-out: LC50 (the source's name)
HCT-116 [2] = experiment: In vitro lethal concentration against most sensitive colon HCT116 cell line; assay type: functional; settings: Homo sapiens, read-out: LC50 (the source's name)
[3] = tested on: Panel NCI-60 (60 carcinoma cell lines); experiment: In vitro mean growth inhibitory activity against 60-cell panel; assay type: functional; settings: Homo sapiens
[4] = tested on: Panel NCI-60 (60 carcinoma cell lines); experiment: In vitro mean growth lethal concentration in colon subpanel against 60-cell panel; assay type: functional; settings: Homo sapiens, read-out: Mean LC50
[5] = tested on: Panel NCI-60 (60 carcinoma cell lines); experiment: In vitro mean growth lethal concentration in renal subpanel against 60-cell panel; assay type: functional; settings: Homo sapiens, read-out: Mean LC50
HT-29 = experiment: Inhibitory activity against HT-29 colon cancer cell line; assay type: functional, cell-based; settings: Homo sapiens; summary of the method: as §1
[6] = tested on: Panel NCI-60 (60 carcinoma cell lines); experiment: In vitro mean growth lethal concentration against 60-cell panel; assay type: functional; settings: Homo sapiens, read-out: Mean LC50
MCF7 = experiment: Inhibitory activity against MCF-7 mammary carcinoma cell line; assay type: functional, cell-based; settings: Homo sapiens; summary of the method: as §1
MDA-MB-468 = experiment: Inhibitory activity against MDA-468 mammary carcinoma cell line; assay type: functional, cell-based; settings: Homo sapiens; summary of the method: as §1
A549 = experiment: Inhibitory activity against A549 lung adenocarcinoma cell line; assay type: functional, cell-based; settings: Homo sapiens; summary of the method: as §1

| Structure (SMILES) | IC50 (HCT-116 [1]) [nM] | CC50 (ACHN) [µM] | CC50 (SW-620) [µM] | CC50 (HCT-116 [2]) [µM] | GI50 [3] [nM] | CC50 [4] [µM] | CC50 [5] [µM] | IC50 (HT-29) [nM] | CC50 [6] [µM] | IC50 (MCF7) [nM] | IC50 (MDA-MB-468) [nM] | IC50 (A549) [nM] |
| --- | --- | --- | --- | --- | --- | --- | --- | --- | --- | --- | --- | --- |
| O=C1C=CC(O)(c2ccccc2)C=C1 | 2220 | 5.5 | 51.3 | 6.31 | 2290 | 10.6 | 16.7 | 3630 | 21.9 |  |  |  |
| COc1ccc2nc(C3(OC)C=CC(=NS(=O)(=O)c4ccc(C)cc4)C=C3)sc2c1 (stereo unspecified) |  | 8.32 | 77.6 | 5.01 | 1910 | 13.2 | 11.2 |  | 18.6 |  |  |  |
| COC1(c2nc3ccc(F)cc3s2)C=CC(=NS(=O)(=O)c2ccc(C)cc2)C=C1 (stereo unspecified) |  | > 100 | > 100 | 5.25 | 1740 | 25.6 | 19.1 |  | 30.2 |  |  |  |
| O=C1/C(=C\c2ccccc2)CC(O)(c2nc3ccccc3s2)C/C1=C/c1ccccc1 (stereo unspecified) |  | 30.9 | > 100 | 5.37 | 2690 | 17.4 | 37.2 |  | 47.9 |  |  |  |
| O=C1C=CC(O)(c2cnc3ccccc3c2)C=C1 | 720 | 15.1 | > 100 | 4.26 | 1070 | 15.8 | 9.66 | 970 | 15.8 | 770 | 1700 |  |
| O=C1C=CC(O)(c2cc3ccccc3s2)c2ccccc21 (stereo unspecified) |  | > 100 | > 100 | > 100 | 2290 | > 100 | > 100 |  | 70.8 |  |  |  |
| O=C1C=CC(O)(c2nc3ccccc3s2)C(Cl)=C1 (stereo unspecified) |  | 0.58 | > 100 | 0.68 | 460 | 2.31 | 1.8 |  | 6.31 |  |  |  |
| COC1(c2nc3ccc(C)cc3s2)C=CC(=NS(=O)(=O)c2ccc(C)cc2)C=C1 (stereo unspecified) |  | 6.92 | 95.5 | 1.78 | 1200 | 9.92 | 10.6 |  | 19.5 |  |  |  |
| O=C1C=CC(O)(c2nc3ccccc3o2)C=C1 | 180 | 4.9 | > 100 | 0.87 | 460 | 1.13 | 1.64 | 290 | 7.08 | 390 | 350 | 2330 |
| O=C1C=CC(O)(c2cc3ccccc3o2)C=C1 | 160 | 1 | > 100 | 0.6 | 520 | 3.66 | 2.4 | 420 | 7.24 |  |  | 2300 |
| O=C1C=CC(O)(c2nccs2)C=C1 | 620 | 7.94 | 26.3 | 4.9 | 1350 | 14.5 | 9.17 | 720 | 14.5 |  |  |  |
| O=C1C=CC(O)(c2cc3ccccc3s2)C=C1 | 170 | 0.33 | > 100 | 0.6 | 250 | 1.69 | 1.4 | 550 | 5.75 |  |  | 2430 |
| O=C1C=CC(O)(c2cc3ccccc3o2)c2ccccc21 (stereo unspecified) |  | 5.75 | 3.55 | 4.9 | 740 | 7.76 | 6.48 |  | 7.76 |  |  |  |
| O=C1CCC(O)(c2nc3ccccc3s2)CC1 |  | > 100 | > 100 | > 100 | > 100000 | > 100 | > 100 |  | > 100 |  |  |  |
| O=C1C=CC(O)(c2cccc3ccccc23)C=C1 | 420 | 13.2 | > 100 | 5.37 | 1820 | 12.2 | 17 | 1360 | 25.7 | 780 | 1770 |  |
| O=C1C=CC(O)(c2cccs2)C=C1 | 660 | 35.5 | > 100 | 5.89 | 1780 | 32.5 | 14.4 | 1250 | 30.9 | 570 | 720 |  |
| O=C1C=CC(O)(c2ccccn2)C=C1 | 550 | 8.91 | > 100 | 5.24 | 1910 | 6.9 | 11.3 | 460 | 20.4 | 720 | 1500 |  |
| COC1(c2nc3ccccc3s2)C=CC(=NS(=O)(=O)c2ccc(C)cc2)C=C1 (stereo unspecified) |  | > 100 | > 100 | 44.7 | 15500 | > 100 | > 100 |  | 83.2 |  |  |  |
| COC1(c2nc3c(F)cccc3s2)C=CC(=NS(=O)(=O)c2ccc(C)cc2)C=C1 (stereo unspecified) |  | 7.59 | 67.6 | 57.5 | 2570 | 26.9 | 14.4 |  | 27.5 |  |  |  |
| O=C1C=CC(O)(c2ccc3ccccc3c2)C=C1 | 820 | 7.76 | > 100 | 4.47 | 810 | 6.58 | 4.68 | 2500 | 11.7 | 1300 | 1400 |  |
| CC1=CC(O)(c2nc3ccccc3s2)C=C(C)C1=O |  | > 100 | > 100 | > 100 | 38200 | > 100 | > 100 |  | > 100 |  |  |  |
| Oc1ccc(-c2nc3ccccc3s2)cc1 |  | > 100 | > 100 | > 100 | 33900 | > 100 | > 100 |  | > 100 | 69400 | 400 |  |
